The values below come from PMC2212508 (The Journal of Experimental Medicine, 1998).

As a reminder, the % inhibition is the share of the control response that was lost under treatment. Lower therefore signals a response near the control.

Where two headings read alike, the source gives them in different places.

Holding throughout (assay type): cell-based
The target of experiment [1] is KV (Kv1.3), human T cells (Homo sapiens, UniProt P22001). Briefly: whole-cell patch clamp, peak KV current. Put shortly:
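Peripheral T cells came from healthy donors' venous blood by Ficoll-Hypaque. Recording was whole-cell at 20–25°C in Ringer, with a 160 mM K+ aspartate/10 mM EGTA pipette (pH 7.2). Pulses of 200 ms went from −80 to +30 mV every 30 s. Each steroid was bath-applied at 60 μM. Percent inhibition of peak KV current is mean ± SD, ≥3 experiments.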
A general note: In patch-clamp work, channel activity is measured electrically.

For experiment [2], the target named is KCa (hKCa4), activated human T cells (Homo sapiens, UniProt O15554). The experiment in a line: whole-cell patch clamp, KCa slope conductance near -80 mV. Put shortly: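 Human T-cell blasts were made from Ficoll-isolated blood T cells with 10 μg/ml PHA. KCa was opened by dialysis with a pipette of 140 mM K+ aspartate, 7.8 mM CaCl2 and 10 mM EGTA (nominal 1 μM free Ca2+, pH 7.2). Ramps of 200 ms went from −120 to +50 mV every 30 s. Each compound was applied at 60 μM. Slope-conductance inhibition near −80 mV is mean ± SD, ≥3 experiments.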

For experiment [3], the target named is T1, Kv3.1 (Mus musculus, UniProt P15388).
T1 sequence (P15388 1-511): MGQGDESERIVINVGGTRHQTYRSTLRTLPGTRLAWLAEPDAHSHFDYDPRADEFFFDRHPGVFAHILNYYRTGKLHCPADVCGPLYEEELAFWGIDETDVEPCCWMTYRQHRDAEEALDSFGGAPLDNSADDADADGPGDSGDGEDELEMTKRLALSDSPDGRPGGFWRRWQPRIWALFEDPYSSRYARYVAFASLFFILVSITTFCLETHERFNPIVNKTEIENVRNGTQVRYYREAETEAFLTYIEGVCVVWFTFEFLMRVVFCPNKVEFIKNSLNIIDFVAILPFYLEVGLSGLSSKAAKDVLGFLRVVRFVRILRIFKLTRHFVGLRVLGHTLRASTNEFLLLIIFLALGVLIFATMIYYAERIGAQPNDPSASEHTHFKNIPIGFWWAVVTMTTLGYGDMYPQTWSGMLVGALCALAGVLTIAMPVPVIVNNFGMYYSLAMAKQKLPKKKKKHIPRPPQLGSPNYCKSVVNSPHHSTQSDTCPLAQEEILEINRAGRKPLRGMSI
The experiment in a line: whole-cell patch clamp. Conditions: read-out: % inhibition at 30 μM. Put shortly:
(§1)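 Cell lines stably expressing each cloned KV channel, cultured in RPMI 1640 with 10% heat-inactivated FBS at 37°C and 5% CO2. Whole-cell currents were recorded at 20–25°C in mammalian Ringer. The pipette held 160 mM K+ aspartate, 10 mM EGTA, pH 7.2. Steps of 200 ms went from −80 to +30 mV every 30 s. Test compound was bath-applied at 30 μM. Inhibition of peak current is mean ± SD from ≥3 experiments.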

Experiment [4] has as its system Kv1.4. Briefly: whole-cell patch clamp. The conditions noted are these: LTK cells; depolarizing pulses to +30 mV. The essentials: as §1
The target in experiment [5] is Kv1.3 (cloned) (Mus musculus, UniProt P16390). The experiment in a line: whole-cell patch clamp. The conditions noted are these: read-out: % inhibition at 30 μM. The essentials: as §1
Experiment [6] has as its target hSKM1 (Homo sapiens, UniProt P35499). Briefly: whole-cell patch clamp, peak Na+ current. Conditions: read-out: % inhibition at 30 μM. Put shortly:
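Cloned hSKM1 Na+ channel was expressed in a cultured cell line and recorded by whole-cell patch clamp at 20–25°C, with mammalian Ringer as bath. Peak Na+ current was taken at +10 mV. Test compound was applied at 30 μM. Percent inhibition is mean ± SD from at least three experiments.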

Chain of KV (Kv1.3), human T cells (P22001 whole entry): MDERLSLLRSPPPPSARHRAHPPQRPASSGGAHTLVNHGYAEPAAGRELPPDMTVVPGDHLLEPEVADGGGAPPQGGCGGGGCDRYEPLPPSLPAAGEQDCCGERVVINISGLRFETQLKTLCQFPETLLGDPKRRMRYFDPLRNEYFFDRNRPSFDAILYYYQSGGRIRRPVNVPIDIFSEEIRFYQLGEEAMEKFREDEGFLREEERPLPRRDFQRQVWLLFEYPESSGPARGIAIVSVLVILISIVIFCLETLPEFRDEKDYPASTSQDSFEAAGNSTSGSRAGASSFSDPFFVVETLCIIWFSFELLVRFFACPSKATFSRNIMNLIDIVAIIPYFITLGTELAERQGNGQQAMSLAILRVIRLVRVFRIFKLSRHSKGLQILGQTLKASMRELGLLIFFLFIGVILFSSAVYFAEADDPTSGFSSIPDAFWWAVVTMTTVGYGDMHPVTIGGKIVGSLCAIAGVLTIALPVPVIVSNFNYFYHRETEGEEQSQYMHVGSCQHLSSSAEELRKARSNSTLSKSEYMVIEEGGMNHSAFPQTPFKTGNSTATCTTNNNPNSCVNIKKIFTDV
Chain of KCa (hKCa4), activated human T cells (O15554 whole entry): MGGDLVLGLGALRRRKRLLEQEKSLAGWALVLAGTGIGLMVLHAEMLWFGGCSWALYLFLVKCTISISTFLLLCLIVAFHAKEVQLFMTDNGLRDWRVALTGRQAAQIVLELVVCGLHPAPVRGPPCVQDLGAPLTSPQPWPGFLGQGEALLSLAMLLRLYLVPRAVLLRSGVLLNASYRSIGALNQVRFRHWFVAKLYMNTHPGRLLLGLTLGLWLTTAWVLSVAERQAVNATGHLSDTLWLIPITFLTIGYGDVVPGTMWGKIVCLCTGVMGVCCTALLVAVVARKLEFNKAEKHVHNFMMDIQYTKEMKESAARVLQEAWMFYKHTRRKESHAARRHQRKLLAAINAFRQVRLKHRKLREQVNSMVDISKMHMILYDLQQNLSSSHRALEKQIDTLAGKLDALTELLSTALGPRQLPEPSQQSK
Chain of hSKM1 (P35499 whole entry): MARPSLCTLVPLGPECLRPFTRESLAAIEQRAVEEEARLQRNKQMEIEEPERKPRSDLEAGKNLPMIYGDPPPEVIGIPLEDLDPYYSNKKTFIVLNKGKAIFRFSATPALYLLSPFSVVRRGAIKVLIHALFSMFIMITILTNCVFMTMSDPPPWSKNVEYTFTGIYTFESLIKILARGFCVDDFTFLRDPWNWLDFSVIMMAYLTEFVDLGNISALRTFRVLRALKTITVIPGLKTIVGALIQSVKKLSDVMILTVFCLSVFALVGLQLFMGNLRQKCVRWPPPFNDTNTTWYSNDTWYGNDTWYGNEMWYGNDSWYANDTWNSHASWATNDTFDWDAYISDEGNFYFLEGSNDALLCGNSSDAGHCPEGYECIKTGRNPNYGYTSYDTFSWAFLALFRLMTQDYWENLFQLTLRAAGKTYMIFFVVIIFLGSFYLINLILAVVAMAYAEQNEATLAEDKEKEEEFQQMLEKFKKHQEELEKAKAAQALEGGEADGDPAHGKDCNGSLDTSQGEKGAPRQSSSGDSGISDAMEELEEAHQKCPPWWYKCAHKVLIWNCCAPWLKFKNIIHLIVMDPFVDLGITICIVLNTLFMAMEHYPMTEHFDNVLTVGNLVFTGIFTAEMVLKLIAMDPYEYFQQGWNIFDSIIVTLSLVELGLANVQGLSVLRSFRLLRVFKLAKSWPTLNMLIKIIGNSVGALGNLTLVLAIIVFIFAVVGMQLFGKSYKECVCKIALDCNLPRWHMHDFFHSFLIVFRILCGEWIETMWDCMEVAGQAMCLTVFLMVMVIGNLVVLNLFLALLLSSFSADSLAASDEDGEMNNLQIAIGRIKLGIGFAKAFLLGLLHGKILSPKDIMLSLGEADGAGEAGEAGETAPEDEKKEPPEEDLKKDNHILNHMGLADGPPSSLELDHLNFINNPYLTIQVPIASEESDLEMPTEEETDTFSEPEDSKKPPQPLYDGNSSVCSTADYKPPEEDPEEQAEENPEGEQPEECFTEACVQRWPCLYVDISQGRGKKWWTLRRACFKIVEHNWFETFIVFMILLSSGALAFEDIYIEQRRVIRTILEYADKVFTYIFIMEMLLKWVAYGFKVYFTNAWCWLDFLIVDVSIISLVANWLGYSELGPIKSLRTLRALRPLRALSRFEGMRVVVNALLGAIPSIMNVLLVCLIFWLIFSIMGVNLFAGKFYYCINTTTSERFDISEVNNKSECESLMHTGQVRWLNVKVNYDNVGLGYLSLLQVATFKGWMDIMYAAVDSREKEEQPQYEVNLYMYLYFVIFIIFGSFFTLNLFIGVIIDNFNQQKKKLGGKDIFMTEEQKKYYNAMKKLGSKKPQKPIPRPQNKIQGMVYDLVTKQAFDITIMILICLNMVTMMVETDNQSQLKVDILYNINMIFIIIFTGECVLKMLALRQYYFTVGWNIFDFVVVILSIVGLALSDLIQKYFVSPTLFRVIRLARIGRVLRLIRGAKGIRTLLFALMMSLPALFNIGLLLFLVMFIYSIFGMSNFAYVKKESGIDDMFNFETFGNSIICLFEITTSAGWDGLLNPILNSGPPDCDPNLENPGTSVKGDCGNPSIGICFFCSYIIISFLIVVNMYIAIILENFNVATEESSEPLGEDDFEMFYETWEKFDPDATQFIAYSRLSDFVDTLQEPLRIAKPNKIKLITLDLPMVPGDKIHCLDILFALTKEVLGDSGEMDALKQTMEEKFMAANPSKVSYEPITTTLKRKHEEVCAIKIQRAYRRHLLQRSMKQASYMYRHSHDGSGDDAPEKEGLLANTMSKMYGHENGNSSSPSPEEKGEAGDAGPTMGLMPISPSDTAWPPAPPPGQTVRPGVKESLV
Chain of Kv1.3 (cloned) (P16390 whole entry): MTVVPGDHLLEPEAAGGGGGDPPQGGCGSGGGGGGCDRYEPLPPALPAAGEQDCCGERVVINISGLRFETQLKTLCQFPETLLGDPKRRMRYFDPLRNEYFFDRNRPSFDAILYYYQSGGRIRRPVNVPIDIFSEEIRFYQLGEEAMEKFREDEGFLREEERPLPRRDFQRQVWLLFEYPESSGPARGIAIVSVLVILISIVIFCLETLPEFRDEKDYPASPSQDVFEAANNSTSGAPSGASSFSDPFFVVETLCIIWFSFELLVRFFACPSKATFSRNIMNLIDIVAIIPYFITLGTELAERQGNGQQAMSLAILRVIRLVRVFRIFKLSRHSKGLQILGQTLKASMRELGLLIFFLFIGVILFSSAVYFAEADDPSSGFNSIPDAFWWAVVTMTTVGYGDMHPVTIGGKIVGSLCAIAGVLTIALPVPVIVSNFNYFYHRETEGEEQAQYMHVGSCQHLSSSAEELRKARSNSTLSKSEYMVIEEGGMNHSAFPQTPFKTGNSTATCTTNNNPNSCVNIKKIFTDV

On to `C[C@]12CCC(=O)C=C1CC[C@@H]1[C@@H]2[C@@H](O)C[C@]2(C=O)[C@@H](C(=O)CO)CC[C@@H]12` [Aldosterone], for which the inhibition at 60 µM in experiment [1] (read-out: Aldosterone) was 12 ± 13%. For the compound `C[C@]12CCC(=O)C=C1CC[C@@H]1[C@@H]2[C@@H](O)C[C@@]2(C)[C@H]1CC[C@]2(O)C(=O)CO` [Cortisol], the inhibition at 60 µM in experiment [1] (read-out: Cortisol) was 13 ± 4%. With `C[C@]12CC[C@H](O)CC1=CC[C@@H]1[C@@H]2CC[C@]2(C)C(=O)CC[C@@H]12` [DHEA], the inhibition at 60 µM in experiment [1] (read-out: DHEA) worked out at 10 ± 6%. `C[C@]12CC[C@@H]3c4ccc(O)cc4CC[C@H]3[C@@H]1CC[C@@H]2O` [Estradiol]: the inhibition at 60 µM came out at 8 ± 10% in experiment [2] (read-out: Estradiol) and 24 ± 7% in experiment [1] (read-out: Estradiol). As to `CC(=O)[C@@]1(O)CC[C@H]2[C@@H]3CCC4=CC(=O)CC[C@]4(C)[C@H]3CC[C@@]21C` [OHP, 17α-hydroxy-4-pregnene-3,20-dione], the inhibition at 60 µM in experiment [1] (read-out: OHP) was 12 ± 6%.

Regarding `CC#C[C@]1(O)CC[C@H]2[C@@H]3CCC4=CC(=O)CCC4=C3[C@@H](c3ccc(N(C)C)cc3)C[C@@]21C` [RU 486], the inhibition at 60 µM in experiment [2] (read-out: RU 486) came to 55 ± 12%; in experiment [1] (read-out: RU 486), 61 ± 15%. `C[C@]12CC[C@H]3[C@@H](CCC4=CC(=O)CC[C@@]43C)[C@@H]1CC[C@@H]2O` [Testosterone]: the inhibition at 60 µM in experiment [1] (read-out: Testosterone) was found to be 17 ± 12%. As to `CC(=O)[C@H]1CC[C@H]2[C@@H]3CCC4=CC(=O)CC[C@]4(C)[C@H]3CC[C@]12C` [progesterone], the results for the inhibition at 30 µM in experiment [3], in experiment [5] and in experiment [6] were 53 ± 3%, 44 ± 9% and 11 ± 1%, respectively. Besides, the “% inhibition at 30 μM” value in experiment [4] stood at 23 ± 8%. In addition, in experiment [2] (read-out: Progesterone), the inhibition at 60 µM came to 34 ± 11%.
